How the values were obtained:
[1] = target: T1, monoamine oxidase (bovine plasma amine oxidase) (Bos taurus, UniProt P21398+P56560); experiment: In vitro bovine plasma monoamine oxidase deamination without semicarbazide; format: cell-free; settings: cattle, read-out: MAO deamination
T1 sequence (P56560 whole entry): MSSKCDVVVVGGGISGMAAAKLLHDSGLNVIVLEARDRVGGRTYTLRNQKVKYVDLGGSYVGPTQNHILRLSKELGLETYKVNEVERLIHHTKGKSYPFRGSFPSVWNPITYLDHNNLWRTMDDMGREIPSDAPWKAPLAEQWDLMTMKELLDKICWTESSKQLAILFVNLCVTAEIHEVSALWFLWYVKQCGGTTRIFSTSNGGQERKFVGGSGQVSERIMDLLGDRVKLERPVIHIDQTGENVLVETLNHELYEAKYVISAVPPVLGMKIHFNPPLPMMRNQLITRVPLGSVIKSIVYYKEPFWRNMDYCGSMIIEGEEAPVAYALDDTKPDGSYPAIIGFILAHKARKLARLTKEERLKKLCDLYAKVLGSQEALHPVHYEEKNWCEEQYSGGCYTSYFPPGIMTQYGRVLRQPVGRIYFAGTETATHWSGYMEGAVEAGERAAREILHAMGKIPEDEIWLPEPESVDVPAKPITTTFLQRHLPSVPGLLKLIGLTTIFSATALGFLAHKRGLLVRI
T1 sequence (P21398 whole entry): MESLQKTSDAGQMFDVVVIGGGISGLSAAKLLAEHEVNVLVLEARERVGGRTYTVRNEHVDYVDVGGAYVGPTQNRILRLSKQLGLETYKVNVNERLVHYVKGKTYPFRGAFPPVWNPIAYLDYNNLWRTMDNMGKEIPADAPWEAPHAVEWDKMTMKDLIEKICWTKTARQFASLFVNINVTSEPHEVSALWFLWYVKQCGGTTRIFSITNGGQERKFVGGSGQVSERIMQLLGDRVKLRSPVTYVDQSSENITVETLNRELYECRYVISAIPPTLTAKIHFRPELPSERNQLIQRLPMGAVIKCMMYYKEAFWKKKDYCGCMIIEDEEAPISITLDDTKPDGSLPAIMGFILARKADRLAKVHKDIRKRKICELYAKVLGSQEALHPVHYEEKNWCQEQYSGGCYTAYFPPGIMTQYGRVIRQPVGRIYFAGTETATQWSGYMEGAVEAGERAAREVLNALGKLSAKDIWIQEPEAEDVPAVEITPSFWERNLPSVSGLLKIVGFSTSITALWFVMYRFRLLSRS
Procedure, shortened: (§1)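 Amines at 50 μM in 0.1 M phosphate buffer, pH 7.4, with 0.01 unit bovine plasma MAO, no semicarbazide, in duplicate, 1 h at 37 °C. Stopped with 0.5 N NaOH, internal standard added, extracted into CH2Cl2. Remaining amine measured by GC (OV-101, 185 °C) as heptafluorobutyryl derivatives, quantitated by peak-height ratio against standards prepared without enzyme.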

[2] = target: T1, monoamine oxidase (bovine plasma amine oxidase); experiment: In vitro bovine plasma monoamine oxidase deamination with semicarbazide; format: cell-free; settings: cattle, with semicarbazide (concentration not stated), read-out: MAO deamination
Procedure, shortened: as §1, with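 “MAO and 50 μM” for “MAO, no”, “GC” for “GC (OV-101, 185 °C)”, “enzyme-free standards.” for “standards prepared without enzyme.”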

Homo sapiens = species: Homo sapiens; experiment: Compound was tested for the psychotropic effect in human (activity is expressed in mescaline unit); format: functional
Procedure, shortened: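 Healthy adult volunteers (32–65 y, experienced with psychotropic drugs) received the hydrochloride orally. Dosing began at 2 mg and rose in small increments (1.6:1) at trials spaced about 1 week apart until an effective level was found. Mescaline units are the effective dose of mescaline divided by that of the compound, both determined in man. A "less than" value means no activity at doses that would give that MU.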

SMILES	metabolised [1] [%]	metabolised [2] [%]	Human potency (Homo sapiens) [MU]
COc1ccc(CCN)cc1OC	64	16	<1
COc1cc(CCN)cc(OC)c1OC [MESCALINE]	21	1	1
COc1c(CCN)ccc(SC)c1OC	40	–	<2
COc1ccc(CCN)c(OC)c1SC	31	–	<2
COc1ccc(CCN)c(OC)c1OC	55	4	<1
COc1cc(CCN)cc(OC)c1SC	56	–	12
COc1cc(CCN)cc(SC)c1OC	60	–	6
COc1ccc(CCN)c(SC)c1OC	78	10	<2
